ChEMBL document CHEMBL2163262 (J Med Chem, 2012)
Values joined by “and” are separate entries in the source; they are usually repeats but may differ in a detail not shown here. Equal values may be shown once.

Tests used:
[1] = molecular target: T1, Neuropeptide FF receptor 1 (Homo sapiens, UniProt Q9GZQ6); experiment: Agonist activity at human NPFF1 receptor expressed in […] assessed as [3H]inositol phosphate accumulation after 2 hrs by liquid scintillation counting; format: functional, cell-based, COS-1
T1 sequence (Q9GZQ6 whole entry): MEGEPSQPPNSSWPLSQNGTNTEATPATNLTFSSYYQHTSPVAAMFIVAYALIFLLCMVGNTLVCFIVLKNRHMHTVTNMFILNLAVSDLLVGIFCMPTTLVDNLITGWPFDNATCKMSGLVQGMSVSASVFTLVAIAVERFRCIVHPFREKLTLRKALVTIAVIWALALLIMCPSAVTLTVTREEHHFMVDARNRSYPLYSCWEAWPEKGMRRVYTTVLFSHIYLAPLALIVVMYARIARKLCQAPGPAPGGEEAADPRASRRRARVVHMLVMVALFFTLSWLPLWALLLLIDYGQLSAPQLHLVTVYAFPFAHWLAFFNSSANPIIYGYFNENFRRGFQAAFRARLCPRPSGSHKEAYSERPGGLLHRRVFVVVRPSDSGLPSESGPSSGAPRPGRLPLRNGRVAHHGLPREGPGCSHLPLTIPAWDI
Outline: (§1)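 IP accumulation in COS-7 cells transiently cotransfected with human NPFFR (Ala point mutant or wt) plus chimeric G protein. Cells seeded at 60,000/well and grown to subconfluency. Compounds were dissolved in DMSO and diluted in DMEM with 10 mM LiCl (1% v/v DMSO final). Stimulation lasted 2 h.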

[2] = molecular target: T1, Neuropeptide FF receptor 1; experiment: Agonist activity at human NPFF1 receptor expressed in COS1 cells assessed as [3H]inositol phosphate accumulation up to 10 uM after 2 hrs by liquid scintillation counting; format: functional, cell-based; conditions: cos-1
[3] = molecular target: T2, Neuropeptide FF receptor 2 (Homo sapiens, UniProt Q9Y5X5); experiment: Agonist activity at human NPFF2 receptor expressed in COS1 cells assessed as [3H]inositol phosphate accumulation at 10 uM after 2 hrs by liquid scintillation counting relative to NPFF; format: functional, cell-based; conditions: COS-1
T2 sequence (Q9Y5X5 whole entry): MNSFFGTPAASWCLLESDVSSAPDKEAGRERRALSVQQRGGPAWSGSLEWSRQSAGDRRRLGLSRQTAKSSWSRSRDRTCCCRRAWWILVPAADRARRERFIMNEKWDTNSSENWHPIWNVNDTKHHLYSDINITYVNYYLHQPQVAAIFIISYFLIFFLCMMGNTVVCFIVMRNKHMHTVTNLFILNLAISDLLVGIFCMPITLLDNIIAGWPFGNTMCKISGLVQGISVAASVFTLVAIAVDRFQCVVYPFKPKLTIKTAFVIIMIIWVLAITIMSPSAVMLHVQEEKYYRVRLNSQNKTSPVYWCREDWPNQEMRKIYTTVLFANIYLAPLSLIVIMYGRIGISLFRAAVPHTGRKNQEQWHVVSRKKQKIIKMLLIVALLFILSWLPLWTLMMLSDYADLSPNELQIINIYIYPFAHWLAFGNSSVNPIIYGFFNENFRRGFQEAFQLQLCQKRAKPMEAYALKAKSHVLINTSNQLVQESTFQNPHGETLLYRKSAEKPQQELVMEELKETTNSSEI

[4] = test system: Neuropeptide FF receptor 2 (Homo sapiens), Q9Y5X5 [Y417A]; experiment: Partial agonist activity at human NPFF2 receptor F/Y7.35A mutant assessed as [3H]inositol phosphate accumulation at 10 uM after 2 hrs by liquid scintillation counting relative to NPFF; format: functional
Chain of Neuropeptide FF receptor 2 (Homo sapiens), Q9Y5X5 [Y417A] (Q9Y5X5 whole entry Y417A): as the sequence (Q9Y5X5 whole entry) above, with Y417A counted along it

[5] = test system: Neuropeptide FF receptor 1 (Homo sapiens), Q9GZQ6 [E205A]; experiment: Agonist activity at human NPFF1 receptor E5.27A mutant assessed as [3H]inositol phosphate accumulation at 31.6 uM after 2 hrs by liquid scintillation counting relative to NPVF; format: functional; outline: as §1
Chain of Neuropeptide FF receptor 1 (Homo sapiens), Q9GZQ6 [E205A] (Q9GZQ6 whole entry E205A): as the sequence (Q9GZQ6 whole entry) above, with E205A counted along it

[6] = test system: Neuropeptide FF receptor 2 (Homo sapiens), Q9Y5X5 [Y417A]; experiment: Agonist activity at human NPFF2 receptor F/Y7.35A mutant assessed as [3H]inositol phosphate accumulation at 10 uM after 2 hrs by liquid scintillation counting relative to NPFF; format: functional; outline: as §1
[7] = molecular target: T1, Neuropeptide FF receptor 1; experiment: Agonist activity at human NPFF1 receptor expressed in COS1 cells assessed as [3H]inositol phosphate accumulation at 10 uM after 2 hrs by liquid scintillation counting relative to NPVF; format: functional, cell-based; conditions: COS-1
[8] = test system: Neuropeptide FF receptor 1 (Homo sapiens), Q9GZQ6 [D294A]; experiment: Agonist activity at human NPFF1 receptor D6.59A mutant assessed as [3H]inositol phosphate accumulation at 31.6 uM after 2 hrs by liquid scintillation counting relative to NPVF; format: functional; outline: as §1
Chain of Neuropeptide FF receptor 1 (Homo sapiens), Q9GZQ6 [D294A] (Q9GZQ6 whole entry D294A): as the sequence (Q9GZQ6 whole entry) above, with D294A counted along it

[9] = molecular target: Neuropeptide FF receptor 1 (Homo sapiens, UniProt Q9GZQ6, E205A); experiment: Agonist activity at human NPFF1 receptor E5.27A mutant assessed as [3H]inositol phosphate accumulation after 2 hrs by liquid scintillation counting; format: functional; outline: as §1
Chain of Neuropeptide FF receptor 1 (Homo sapiens, UniProt Q9GZQ6, E205A) (Q9GZQ6 whole entry E205A): as the sequence (Q9GZQ6 whole entry) above, with E205A counted along it

[10] = molecular target: Neuropeptide FF receptor 2 (Homo sapiens, UniProt Q9Y5X5, Y417A); experiment: Agonist activity at human NPFF2 receptor F/Y7.35A mutant assessed as [3H]inositol phosphate accumulation after 2 hrs by liquid scintillation counting; format: functional; outline: as §1
Chain of Neuropeptide FF receptor 2 (Homo sapiens, UniProt Q9Y5X5, Y417A) (Q9Y5X5 whole entry Y417A): as the sequence (Q9Y5X5 whole entry) above, with Y417A counted along it

[11] = test system: Neuropeptide FF receptor 1 (Homo sapiens), Q9GZQ6 [F311A]; experiment: Agonist activity at human NPFF1 receptor F/Y7.35A mutant assessed as [3H]inositol phosphate accumulation at 31.6 uM after 2 hrs by liquid scintillation counting relative to NPVF; format: functional; outline: as §1
Chain of Neuropeptide FF receptor 1 (Homo sapiens), Q9GZQ6 [F311A] (Q9GZQ6 whole entry F311A): as the sequence (Q9GZQ6 whole entry) above, with F311A counted along it

[12] = test system: Neuropeptide FF receptor 1 (Homo sapiens), Q9GZQ6 [Y309A]; experiment: Agonist activity at human NPFF1 receptor Y7.33A mutant assessed as [3H]inositol phosphate accumulation at 10 uM after 2 hrs by liquid scintillation counting relative to NPVF; format: functional; outline: as §1
Chain of Neuropeptide FF receptor 1 (Homo sapiens), Q9GZQ6 [Y309A] (Q9GZQ6 whole entry Y309A): as the sequence (Q9GZQ6 whole entry) above, with Y309A counted along it

[13] = molecular target: Neuropeptide FF receptor 1 (Homo sapiens, UniProt Q9GZQ6, Y309A); experiment: Agonist activity at human NPFF1 receptor Y7.33A mutant assessed as [3H]inositol phosphate accumulation after 2 hrs by liquid scintillation counting; format: functional; outline: as §1
Chain of Neuropeptide FF receptor 1 (Homo sapiens, UniProt Q9GZQ6, Y309A) (Q9GZQ6 whole entry Y309A): as the sequence (Q9GZQ6 whole entry) above, with Y309A counted along it

[14] = test system: Neuropeptide FF receptor 1 (Homo sapiens), Q9GZQ6 [Y216A]; experiment: Agonist activity at human NPFF1 receptor Y5.38A mutant assessed as [3H]inositol phosphate accumulation at 31.6 uM after 2 hrs by liquid scintillation counting relative to NPVF; format: functional; outline: as §1
Chain of Neuropeptide FF receptor 1 (Homo sapiens), Q9GZQ6 [Y216A] (Q9GZQ6 whole entry Y216A): as the sequence (Q9GZQ6 whole entry) above, with Y216A counted along it

[15] = molecular target: Neuropeptide FF receptor 2 (Homo sapiens, UniProt Q9Y5X5, E310A); experiment: Agonist activity at human NPFF2 receptor E5.27A mutant assessed as [3H]inositol phosphate accumulation after 2 hrs by liquid scintillation counting; format: functional; outline: as §1
Chain of Neuropeptide FF receptor 2 (Homo sapiens, UniProt Q9Y5X5, E310A) (Q9Y5X5 whole entry E310A): as the sequence (Q9Y5X5 whole entry) above, with E310A counted along it

[16] = molecular target: Neuropeptide FF receptor 1 (Homo sapiens, UniProt Q9GZQ6, D294A); experiment: Agonist activity at human NPFF1 receptor D6.59A mutant assessed as [3H]inositol phosphate accumulation after 2 hrs by liquid scintillation counting; format: functional; outline: as §1
Chain of Neuropeptide FF receptor 1 (Homo sapiens, UniProt Q9GZQ6, D294A) (Q9GZQ6 whole entry D294A): as the sequence (Q9GZQ6 whole entry) above, with D294A counted along it

[17] = test system: Neuropeptide FF receptor 2 (Homo sapiens), Q9Y5X5 [E310A]; experiment: Agonist activity at human NPFF2 receptor E5.27A mutant assessed as [3H]inositol phosphate accumulation at 31.6 uM after 2 hrs by liquid scintillation counting relative to NPFF; format: functional; outline: as §1
Chain of Neuropeptide FF receptor 2 (Homo sapiens), Q9Y5X5 [E310A] (Q9Y5X5 whole entry E310A): as the sequence (Q9Y5X5 whole entry) above, with E310A counted along it

[18] = molecular target: Neuropeptide FF receptor 1 (Homo sapiens, UniProt Q9GZQ6, Y216A); experiment: Agonist activity at human NPFF1 receptor Y5.38A mutant assessed as [3H]inositol phosphate accumulation after 2 hrs by liquid scintillation counting; format: functional; outline: as §1
Chain of Neuropeptide FF receptor 1 (Homo sapiens, UniProt Q9GZQ6, Y216A) (Q9GZQ6 whole entry Y216A): as the sequence (Q9GZQ6 whole entry) above, with Y216A counted along it

[19] = test system: Neuropeptide FF receptor 2 (Homo sapiens), Q9Y5X5 [Y415A]; experiment: Agonist activity at human NPFF2 receptor Y7.33A mutant assessed as [3H]inositol phosphate accumulation at 31.6 uM after 2 hrs by liquid scintillation counting relative to NPFF; format: functional; outline: as §1
Chain of Neuropeptide FF receptor 2 (Homo sapiens), Q9Y5X5 [Y415A] (Q9Y5X5 whole entry Y415A): as the sequence (Q9Y5X5 whole entry) above, with Y415A counted along it

[20] = test system: Neuropeptide FF receptor 2 (Homo sapiens), Q9Y5X5 [D400A]; experiment: Agonist activity at human NPFF2 receptor D6.59A mutant assessed as [3H]inositol phosphate accumulation at 31.6 uM after 2 hrs by liquid scintillation counting relative to NPFF; format: functional; outline: as §1
Chain of Neuropeptide FF receptor 2 (Homo sapiens), Q9Y5X5 [D400A] (Q9Y5X5 whole entry D400A): as the sequence (Q9Y5X5 whole entry) above, with D400A counted along it

[21] = molecular target: T2, Neuropeptide FF receptor 2; experiment: Agonist activity at human NPFF2 receptor expressed in COS1 cells assessed as [3H]inositol phosphate accumulation after 2 hrs by liquid scintillation counting; format: functional, cell-based, COS-1
[22] = molecular target: Neuropeptide FF receptor 1 (Homo sapiens, UniProt Q9GZQ6, F311A); experiment: Agonist activity at human NPFF1 receptor F/Y7.35A mutant assessed as [3H]inositol phosphate accumulation after 2 hrs by liquid scintillation counting; format: functional; outline: as §1
Chain of Neuropeptide FF receptor 1 (Homo sapiens, UniProt Q9GZQ6, F311A) (Q9GZQ6 whole entry F311A): as the sequence (Q9GZQ6 whole entry) above, with F311A counted along it

[23] = test system: Neuropeptide FF receptor 2 (Homo sapiens), Q9Y5X5 [Y321A]; experiment: Agonist activity at human NPFF2 receptor Y5.38A mutant assessed as [3H]inositol phosphate accumulation at 31.6 uM after 2 hrs by liquid scintillation counting relative to NPFF; format: functional; outline: as §1
Chain of Neuropeptide FF receptor 2 (Homo sapiens), Q9Y5X5 [Y321A] (Q9Y5X5 whole entry Y321A): as the sequence (Q9Y5X5 whole entry) above, with Y321A counted along it

[24] = molecular target: Neuropeptide FF receptor 2 (Homo sapiens, UniProt Q9Y5X5, Y321A); experiment: Agonist activity at human NPFF2 receptor Y5.38A mutant assessed as [3H]inositol phosphate accumulation after 2 hrs by liquid scintillation counting; format: functional; outline: as §1
Chain of Neuropeptide FF receptor 2 (Homo sapiens, UniProt Q9Y5X5, Y321A) (Q9Y5X5 whole entry Y321A): as the sequence (Q9Y5X5 whole entry) above, with Y321A counted along it

[25] = molecular target: Neuropeptide FF receptor 2 (Homo sapiens, UniProt Q9Y5X5, Y415A); experiment: Agonist activity at human NPFF2 receptor Y7.33A mutant assessed as [3H]inositol phosphate accumulation after 2 hrs by liquid scintillation counting; format: functional; outline: as §1
Chain of Neuropeptide FF receptor 2 (Homo sapiens, UniProt Q9Y5X5, Y415A) (Q9Y5X5 whole entry Y415A): as the sequence (Q9Y5X5 whole entry) above, with Y415A counted along it

[26] = molecular target: Neuropeptide FF receptor 2 (Homo sapiens, UniProt Q9Y5X5, D400A); experiment: Agonist activity at human NPFF2 receptor D6.59A mutant assessed as [3H]inositol phosphate accumulation after 2 hrs by liquid scintillation counting; format: functional; outline: as §1
Chain of Neuropeptide FF receptor 2 (Homo sapiens, UniProt Q9Y5X5, D400A) (Q9Y5X5 whole entry D400A): as the sequence (Q9Y5X5 whole entry) above, with D400A counted along it

[27] = molecular target: T1, Neuropeptide FF receptor 1; experiment: Partial agonist activity at human NPFF1 receptor expressed in COS1 cells assessed as [3H]inositol phosphate accumulation at 10 uM after 2 hrs by liquid scintillation counting relative to NPVF; format: functional, cell-based; conditions: COS-1
[28] = molecular target: T1, Neuropeptide FF receptor 1; experiment: Ratio of EC50 for human NPFF1 receptor F/Y7.35A mutant to EC50 for human wild type NPFF1 receptor
[29] = test system: Neuropeptide FF receptor 1 (Homo sapiens), Q9GZQ6 [F311A]; experiment: Agonist activity at human NPFF1 receptor F/Y7.35A mutant assessed as [3H]inositol phosphate accumulation at 10 uM after 2 hrs by liquid scintillation counting relative to NPVF; format: functional
[30] = molecular target: T1, Neuropeptide FF receptor 1; experiment: Competitive antagonist activity at human NPFF1 receptor expressed in COS1 cells assessed as inhibition of NPVF-induced [3H]inositol phosphate accumulation after 2 hrs by liquid scintillation counting; format: functional, cell-based, COS-1; conditions: read-out: pA2 (converted)
[31] = test system: Neuropeptide FF receptor 2 (Homo sapiens), Q9Y5X5 [Y321A]; experiment: Agonist activity at human NPFF2 receptor Y5.38A mutant assessed as [3H]inositol phosphate accumulation at 10 uM after 2 hrs by liquid scintillation counting relative to NPFF; format: functional; outline: as §1
[32] = test system: Neuropeptide FF receptor 2 (Homo sapiens), Q9Y5X5 [Y415A]; experiment: Agonist activity at human NPFF2 receptor Y7.33A mutant assessed as [3H]inositol phosphate accumulation at 10 uM after 2 hrs by liquid scintillation counting relative to NPFF; format: functional
[33] = test system: Neuropeptide FF receptor 2 (Homo sapiens), Q9Y5X5 [D400A]; experiment: Agonist activity at human NPFF2 receptor D6.59A mutant assessed as [3H]inositol phosphate accumulation at 31.6 uM after 2 hrs by liquid scintillation counting relative to NPFF
[34] = test system: Neuropeptide FF receptor 1 (Homo sapiens), Q9GZQ6 [E205A]; experiment: Agonist activity at human NPFF1 receptor E5.27A mutant assessed as [3H]inositol phosphate accumulation at 10 uM after 2 hrs by liquid scintillation counting relative to NPVF; format: functional; outline: as §1

Compound: N=C(N)N/N=C/c1ccc(Cl)c(C(F)(F)F)c1
- EC50 [1]: 2.37 µM

Compound: NC(N)=NCCC[C@@H](NC(=O)C(c1ccccc1)c1ccccc1)C(=O)NCc1ccc(O)cc1
- EC50 [2]: Not Active
- Emax [3]: 57%
- Emax [4]: 51%

Compound: N=C(N)N/N=C/c1ccc(-c2ccc(Br)cc2C(F)(F)F)o1
- Emax [5]: 21%
- Emax [6]: 100%
- Emax [7]: 110%
- Emax [8]: 85%
- EC50 [9]: > 10 µM
- EC50 [10]: 1.26 µM
- Emax [11]: 88%
- Emax [12]: 111%
- EC50 [13]: 4.61 µM
- Emax [14]: 37%
- EC50 [15]: > 10 µM
- EC50 [16]: > 10 µM
- Emax [17]: 24%
- EC50 [18]: > 10 µM
- Emax [19]: 78%
- Emax [3]: 118%
- Emax [20]: 77%
- EC50 [21]: 1.66 µM
- EC50 [22]: > 10 µM
- Emax [23]: 65%
- EC50 [1]: 5.62 µM
- EC50 [24]: > 10 µM
- EC50 [25]: > 10 µM
- EC50 [26]: > 10 µM

Compound: N=C(N)N/N=C/c1ccc(Br)c(Br)c1
- Emax [27]: 22%
- EC50 [21]: 2.19 µM
- EC50 [1]: 0.527 µM

Compound: NC(=O)[C@H](Cc1ccccc1)NC(=O)[C@H](CCCN=C(N)N)NC(=O)C12CC3CC(CC(C3)C1)C2
- EC50 [10]: 0.472 µM
- EC50 [21]: 0.379 µM
- EC50 [22]: 0.462 µM
- EC50 [1]: 0.071 µM

Compound: N=C(N)NCCC[C@H](NC(=O)C12CC3CC(CC(C3)C1)C2)C(=O)N[C@@H](Cc1ccccc1)C(N)=O
- Emax [6]: 75%
- Emax [7]: 93%
- Ratio EC50 [28]: 271
- Emax [29]: 89%
- Emax [3]: 75%

Compound: N=C(N)NCCC[C@@H](NC(=O)C(c1ccccc1)c1ccccc1)C(=O)NCc1ccc(O)cc1
- EC50 [10]: 0.113 µM
- Kb [30]: 0.0209 µM
- EC50 [21]: 0.233 µM

Compound: N=C(N)N/N=C/C12CC3CC(CC(C3)C1)C2
- Emax [6]: 107%
- EC50 [10]: 0.301 µM
- Emax [31]: 83% and 69%
- EC50 [15]: > 10 µM
- Emax [17]: 59%
- Kb [30]: 0.0417 µM
- Emax [32]: 83%
- EC50 [2]: Not Active
- Emax [3]: 132%
- EC50 [21]: 0.298 µM
- Emax [33]: 140%
- EC50 [24]: 2.45 µM
- EC50 [25]: 8.33 µM
- EC50 [26]: 8.86 µM

Compound: CC(C)C[C@H](NC(=O)[C@H](CC(N)=O)NC(=O)[C@@H]1CCCN1C(=O)[C@@H](N)C(C)C)C(=O)N1CCC[C@H]1C(=O)N[C@@H](CCC(N)=O)C(=O)N[C@@H](CCCNC(=N)N)C(=O)N[C@@H](Cc1ccccc1)C(N)=O
- Emax [34]: 66%
